L major viab = Leishmania major promastigote growth inhibition, primary screen. actives 9% (n = 200,000). AID 1063, 2008. inhibition, % at 10 µM. Leishmania major promastigotes, resazurin fluorescence viability; in the data active = inhibition above about 50%;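 also: promastigotes grown with compound for 44 hours at 28 °C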
PMI act = activators of human PMI, primary screen, biochemical, fluorescence intensity, near-Km mannose 6-phosphate. Mannose-6-phosphate isomerase (Homo sapiens), P34949. purified human PMI, coupled resazurin fluorescence, 20 min; hits give high values; 1 = vehicle control, 0 substrate-free wells. activation factor at 20 µM. actives 0.005% (n = 190,000);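 active = activation factor of 2 or more at 20 µM, relative to plate controls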
Target sequence (P34949 whole entry, looked up): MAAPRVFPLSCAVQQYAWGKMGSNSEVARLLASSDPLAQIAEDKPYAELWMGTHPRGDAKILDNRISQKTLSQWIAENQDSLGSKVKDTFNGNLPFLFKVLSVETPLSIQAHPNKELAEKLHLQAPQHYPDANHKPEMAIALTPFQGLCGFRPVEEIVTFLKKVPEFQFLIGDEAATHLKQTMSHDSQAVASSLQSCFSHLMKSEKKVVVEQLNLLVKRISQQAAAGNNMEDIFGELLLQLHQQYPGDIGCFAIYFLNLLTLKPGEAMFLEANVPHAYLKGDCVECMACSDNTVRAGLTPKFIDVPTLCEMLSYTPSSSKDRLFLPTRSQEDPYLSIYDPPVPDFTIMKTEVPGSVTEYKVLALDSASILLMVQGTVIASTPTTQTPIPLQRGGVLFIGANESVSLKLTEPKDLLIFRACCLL
PMI act hi M6P = human PMI activators, high substrate, primary screen, biochemical, fluorescence intensity, near-saturating mannose 6-phosphate | Mannose-6-phosphate isomerase (Homo sapiens), P34949 | coupled PMI enzyme assay, resazurin fluorescence, 20 min; hits give high values; 1 = untreated enzyme, 0 = substrate-free blank | activation factor at 20 µM | actives 0.34% (n = 190,000) | AID 1216, 2008;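 active = activation factor of 2 or more at 20 µM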
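Technique: Diaphorase-driven resazurin-to-resorufin fluorescence, excitation 544, emission 590 nm | Assay system: Human PMI in coupled enzyme assay | Times: Enzyme reaction with compound 20 min at room temperature | Medium: HEPES-buffered pH 7.4 with magnesium and detergent | Reagent: Mannose-6-phosphate 1.0 mM (near-saturating) plus 0.22 mM NADP+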
Diaphorase act = compounds boosting diaphorase resazurin reduction – biochemical, uHTS, resorufin fluorescence, counter-screen for diaphorase-coupled primary assays, primary screen | activation factor at 20 µM | AID 1229, 2008 | actives 0.005% (n = 190,000) | Diaphorase/resazurin coupled assay, 16 min; hits give high values; 1 = vehicle wells, 0 = NADH-free wells;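 active = diaphorase activity raised at least twofold by the compound at 20 µM; inactive = activation factor below 2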
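Material: Purified diaphorase enzyme from Clostridium kluyveri | Buffer or medium: 50 mM HEPES pH 7.4 with 4.542 mM MgCl2, 0.005% Tween 20 | Times: 16 min enzyme reaction, ambient temperature | Signal: Red resorufin fluorescence at 544/590 nm excitation/emission | Measure: Increased resorufin signal from activators or reducing compounds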
WT yeast gro inh = growth inhibition of WT strain, primary screen, mitochondrial fusion inhibitor project, WT and mutant strains, chemical genetic. mitochondrial fusion phenotypic screen. inhibition, % at 10 µM. actives 2.1% (n = 190,000); in the data active = inhibition above about 58%; tested in S. cerevisiae
* = called active by the depositor; . = no result shown. Most compounds without a hit are left out; they make up all but 10% or so of the library.

SMILES	L major viab	PMI act	PMI act hi M6P	Diaphorase act	WT yeast gro inh
COc1ccccc1C1(CC(=O)O)CCOC(C(C)C)C1 (centres undefined)	-4	0.9	0.9	0.9	5
Cc1ccc(CN2CC(C(=O)Nc3nnc(SCc4c(Cl)cccc4Cl)s3)CC2=O)cc1 (centres undefined)	4	0.8	0.8	0.6	-3
O=c1c(S(=O)(=O)c2ccc(Cl)cc2)cn(Cc2ccccc2)c2ccc(F)cc12	91*	0.9	0.9	0.8	-6
CCN(CC)CCNC1=NCCn2c1cc1cc(OC)ccc12	96*	1	1	1.1	0
COC(=O)C1=C(N)c2c(F)cccc2C1(C#N)c1ccc(F)cc1 (centres undefined)	51*	0.9	1	0.9	0
O=C(c1cn(-c2ccccc2)nc1-c1ccc(F)cc1)N1CCOCC1	-7	1.2	1.2	1.2	-10
Cc1cc(C)nc(NC(=O)/C=C/c2cccs2)c1	16	1	1	0.9	14
O=C(CCCCCn1c(=O)[nH]c2ccsc2c1=O)NCc1ccc2c(c1)OCO2	-8	1	1	0.9	5
CC(O)CNc1nc2ccccc2n1CC(=O)NC12CC3CC(CC(C3)C1)C2 (centres undefined)	39	1	1.1	0.9	-11
COc1ccccc1C/C(N)=N/OC(=O)c1ccco1	-5	0.9	1	0.9	-3
COc1ccc(NC(=S)N2CCCC(c3nc4ccc(C)cc4[nH]3)C2)cc1 (centres undefined)	94*	0.9	0.9	0.8	-18
CCO[C@H]1OC(C(=O)O)=C[C@@H](C)[C@@H]1CCCO	-6	1.1	1	1	2
C=CCn1c(O)c(C2=c3ccccc3=NC2=O)sc1=Nc1ccc(O)cc1	.	.	.	.	94*
CC1CC(C)CN(CCCSc2ccccc2)C1 (centres undefined)	92*	0.8	0.8	0.8	24
O=C1NC2(CCC3(CC2)OCCO3)NN1c1ccccc1	-3	1.6	2.3*	0.8	-1
COc1ccccc1C(c1nnnn1Cc1ccccc1)N1CCN(c2nc3ccccc3s2)CC1 (centres undefined)	91*	1	1.2	0.7	9
O=C(c1ccc(Cl)cc1)N1CCN(c2ccnc3cc(Cl)ccc23)CC1	66*	1.1	1.1	1.1	43
COc1ccc(N=C2SC(C(=O)Nc3ccc(OC)cc3)CC(=O)N2CCN2CCOCC2)cc1 (centres undefined)	58*	1	0.9	0.8	2
Cc1ccc(S(=O)(=O)N(c2cccc(C(F)(F)F)c2)C2C=CS(=O)(=O)C2)cc1 (centres undefined)	29	1	1	0.9	-8
CN1CCC(OC(=O)c2ccc(Cl)cc2Cl)CC1	96*	1	1	0.9	-16
CCCN(Cc1nnc(-c2ccccc2Cl)o1)C(=O)c1cc([N+](=O)[O-])cc([N+](=O)[O-])c1	98*	1	0.9	0.9	57
Cc1cccc(OCCCCCn2ccnc2)c1C	99*	0.9	0.9	1	67*
CCn1c(SCC(=O)Nc2ccc(N3CCOCC3)c(Cl)c2)nnc1-c1ccc(N)cc1	73*	1	1	0.9	2
Cc1nc([N+](=O)[O-])c(Sc2nc3ccccc3n2C)n1Cc1ccccc1	96*	1	1	0.8	-16
Cc1ccccc1NC(=O)CSCc1nc(N)nc(Nc2ccccc2C)n1	0	0.9	0.8	0.9	2
Cc1nc2cc(-c3ccc(Cl)cc3)nn2c(C)c1CCC(=O)NC(C)c1ccc2c(c1)OCCO2 (centres undefined)	98*	1	1	0.9	71*
c1ccc2c(NCC3CCCO3)nc(N3CCCCC3)nc2c1 (centres undefined)	67*	.	.	.	2
Cc1ccccc1NC(=O)/C(=C/c1ccco1)c1ccccc1	5	1.1	1.1	1	-4

Screening data deposited in PubChem by several laboratories.
